Source: the EternaBench riboswitch data

Test system: MS2 coat protein
Experiment: apparent Kd, MS2 coat protein; higher = weaker binding; RNA-MaP array; FMN 200 µM where present
How it was run: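 Stalled E. coli RNA polymerase transcribed the designs on Illumina sequencing-chip clusters. SNAP-549-labelled MS2 coat protein was titrated from 0.7 or 1.5 nM, doubling to 3 µM, without and then with constant ligand, in 100 mM Tris-HCl pH 7.5, 80 mM KCl, 4 mM MgCl2, BSA, DTT, yeast tRNA and Tween-20. Per-cluster binding curves were fitted to green signal normalised to red-channel RNA signal and control-cluster median Fmax. The apparent Kd is the median of the filtered fits.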

[1] = designed as: OFF switch for flavin mononucleotide, no ligand
[2] = ligand present: flavin mononucleotide, designed as: OFF switch for flavin mononucleotide
[3] = designed as: ON switch for flavin mononucleotide, no ligand
[4] = ligand present: flavin mononucleotide, designed as: ON switch for flavin mononucleotide

Sequence	apparent Kd [1]	apparent Kd [2]	apparent Kd [3]	apparent Kd [4]
AUCAGCUCGUCAGGAUAUACGUCACUGCGUCAGCAGUGUGGUAAUAUCACAUGAGGAUCACCCAUGUAGAAGGGACGAGCUGAU	5.27 nM	6.28 nM	–	–
CGAAGUAGCACAGGAUAUCAUACAUGAGGAUCACCCAUGUCAAGAAACAAAUGAGAAGGGUGCAGGCGGUGUUGGAGCUGUUGC	–	–	99.4 nM	14.1 nM
ACGUUAAAAGGAUAUACAUGAGGAUCACCCAUGUUGUUCGAACCGGUAAACCCUCUAUGUAGAAGGUUUGGCGC	16 nM	17.9 nM	–	–
AAUGGCGCGAUAGCGCUAAUUAAAACAUGAGGAUCACCCAUGUAGGAUAUCCUACCGAAAUGGUAGGAGAAGGACAAGCAAUGA	23.5 nM	18.7 nM	–	–
GUUUUUUUUAGUUCAUACUAUAUGAUAGAAGGUGAAAUAUAGACAUGAGGAUCACCCAUGUAAUUCAAGGAUAUGUAGUUACUC	–	–	35.1 nM	24.3 nM
UGUUGUAUUACAGGAUAUCUAUUAGUUUAAUUUAGAGAAGGGUAUUCACAUGAGGAUCACCCAUGUAUAUACGAGGAAGUUGUG	–	–	53 nM	62.2 nM
GGUACUCAAAGAGUACAAGGACGAACAUGAGGAUCACCCAUGUAGGAUAUGCUACUCAAAGAGUAGCAGAAGGACAUGUGCAGC	25.6 nM	73 nM	–	–
AUCAGCUCGUCAGGAUAUACGUCACUGCGUCAGCAGUGUGGUAAGAUCACAUGAGGAUCACCCAUGUAGAAGGGACGAGGUGAU	14.9 nM	265 nM	–	–
CUUGAAUAAGUGAGGAUAUACUGUUAGUAAUGAUUGUAGAAGGUACAUGAGGAUCACCCAUGUUUAUUCUUUAU	15.7 nM	16 nM	–	–
AGGUACCAUGUUAGGAUAUCACUGACUAACGUCGCUGAGAAGGAACAUGAGGAUCACCCAUGUGCCGGGCUCUU	20.9 nM	50.8 nM	–	–
AGGUAACAUGAGGAUCACCCAUGUCAGGAUAUCAUGAAGAGGAGAUUAGAGGAGAGGUUGAGAAGGGACUAUAU	76 nM	57.4 nM	–	–
CGCUGUCACGCAGGAUAUGCAUUGGAUUCCAAUGCAGAAGGGCGAUUACAUGAGGAUCACCCAUGUGUUGACAGUGAAGAAGAG	–	–	1250 nM	76.3 nM
GGAUGACAAAGUCAUCCAAUUCGAACAUGAGGAUCACCCAUGUAGGAUAUGCUACACAAAGUGUAGCAGAAGGACAUGUGCCUU	30.7 nM	183 nM	–	–
AAUUAUUUGUAGAAGGAAGGAGAUUUUGUAUUCUUAGGAUAUACUAUUACAUGAGGAUCACCCAUGUUUGAAGGGUUGCAAUGU	47.5 nM	59.8 nM	–	–
AAGAAACAUGAGGAUCACCCAUGUGAGGAUAUGAAAAAGAAAAGAAAAGAAAGAAGGUUCAGAAGGCACAAAGG	32.8 nM	64.8 nM	–	–
AGCUACGUUUCGUAGCAGUGUCAUCGAGAAGGCCCUGACAUGAGGAUCACCCAUGUUGUUACAUGGGAGGAUAUCGAUGAUACC	–	–	13.3 nM	5.32 nM
AGUCAGACAGGAUAUACGUGGAUGGAACACUUAUUUCCACUACAUGAGGAUCACCCAUGUAGAAGGGUCUGACA	18.8 nM	19.7 nM	–	–
GAGAAGGUAGGAUAUACGAAUAAAUAGGGUAGGAAGAAGACACAUGAGGAUCACCCAUGUAGAAGGACCAAGAU	18.8 nM	38.3 nM	–	–
ACUUGUAAGUAGAAGGCAGUCAUUAUAUUAAUCAUGUAGACAUGAGGAUCACCCAUGUAGAGUACUGAGGAUAUACAUCGAUAG	12.5 nM	9.85 nM	–	–
GUUGAGUGAGAGAAGGCCAGUUGGGAAAAUGAUCGACAGUGUACAGCGUGGAGGAUAUCUCAACAUGAGGAUCACCCAUGUAUA	–	–	186 nM	12.3 nM
UCCCUUGCUGGAGGAUAUCGCACAUGAGGAUCACCCAUGUCGGCACUCGGGCGCAUCCUCUUGGACGAGAAGGCCAGGAGGUAC	179 nM	79.4 nM	–	–
AGAUCCUGAGUCAGGAUAUAGAGACGGUAGUCGGGCUAGAAGGGACAUGAGGAUCACCCAUGUGGGUUCUUGCC	10.7 nM	13.1 nM	–	–
AGCCUAGCAGGAUAUGCCCGGGAUAACAUGAGGAUCACCCAUGUGACUGAUUGAUAUCCUGCAGAAGGGCUAGGGA	24.4 nM	122 nM	–	–
CUGUGAUGGAUCCAGAAUUACAACAUGAGGAUCACCCAUGUGCAGGAUAUCGGGUUGAUAGGCGCCGAGAAGGGUAUAGUCACG	132 nM	132 nM	–	–
GAUCACUCUGUGAGGAUAUGAGGGCUCUUAGAGUAUCAGAAGGCACAUGAGGAUCACCCAUGUAUUCCGUUCUA	42.5 nM	259 nM	–	–
AAUCCACAUGAGGAUCACCCAUGUCAGGAUAUACGCAUCGGACCGAUCGGCUGUUUGGGUAGAAGGGACGUGCA	16 nM	16.1 nM	–	–
GUGUACAGAGGAUAUACUCAUGGAGUUACGAAAGUAACUUCACAUGAGGAUCACCCAUGUAGAAGGCUGUACAC	473 nM	293 nM	–	–
UUUAAGUCAGGAUAUCGUUAAUUUAAUUGUUUGUUUUAGUUCGAGAAGGGACAUGAGGAUCACCCAUGUAAUUU	34.3 nM	38.9 nM	–	–

Sequence	apparent Kd [1]	apparent Kd [2]	apparent Kd [3]	apparent Kd [4]
GGUUGACAAAGUCAACCAUAACGAACAUGAGGAUCACCCAUGUAGGAUAUGCUACUCAAAGAGUAGCAGAAGGACAUGUGUCUU	32.6 nM	161 nM	–	–
ACUGGUCGAGGAUAUACAUUCGUGCUUCGGCACGUAAGAUCACAUGAGGAUCACCCAUGUAGAAGGCGACCAGU	104 nM	732 nM	–	–
AAGAAACAUGAGGAUCACCCAUGUGAUAAUAUGGGAGGAUAUACAAAGACGAAAGUCGAAGUAGAAGGCCUAUGAA	–	–	52.3 nM	43.2 nM
GUUUUCGCAUGAGGAUAUGCUCGCAUUUCAAGAGCAGAAGGUAUGUCUAUAGACAUGAGGAUCACCCAUGUAUUUAACUUUGAA	–	–	232 nM	44.5 nM
CCGCAAAAGCAGGAUAUCGUAUCGGAUACGAUACGAGAAGGGCUAACAUGAGGAUCACCCAUGUGUCCUAGCGG	16.9 nM	25.6 nM	–	–
AUGUUGAGCAGUGUAUUAAGAUCACAUGAGGAUCACCCAUGUAGAAGGUAUGAGCUGAUCGCUCAUAAGGAUAUACAUCACUGC	69.9 nM	119 nM	–	–
UAAUGAUAAGCAGGAUAUACUACACAUGAGGAUCACCCAUGUGUGUGAUCCACUCUCGUAUGGUAGUAGAAGGGCUCAGAGUAC	153 nM	80.6 nM	–	–
GGAAAGUGAGGAUAUGGUAAUUUAAUUAUUAAUUAAUUAAUCCAGAAGGCACAUGAGGAUCACCCAUGUAAAUG	35.9 nM	61.5 nM	–	–
GGUGCGUCUGUGAGGAUAUGCUGGUCCUUGGCUCGGCAGAAGGCACAUGAGGAUCACCCAUGUGGUGUCGUGCC	18.5 nM	34.6 nM	–	–
GGAAGACAAAGUCUUCCAUAACGAACAUGAGGAUCACCCAUGUAGGAUAUGCUACUCAAAGAGUAGCAGAAGGACAUGUGUCUU	28.1 nM	129 nM	–	–
GUCAGCUCGUGAGGAUAUACAUCACUGCUUCGGCAGUGUAUUAAGUUCACAUGAGGAUCACCCAUGUAGAAGGCACGAGCUGAU	15.2 nM	20.3 nM	–	–
GGACAUGUCGUUUACAUGAGGAUCACCCAUGUCGAUGGACAUGAGGAUAUCGAUCCGAAUCGGAUCGAGAAGGCAUGCAUGUCC	–	–	41.8 nM	18.6 nM
UCCUACAUCGGAGGAUAUCAUGUGUAAACAUGAGGAUCACCCAUGUCGUACGAGAGUACGGAGAUUGAGAAGGCCGAUGUAGGU	–	–	96 nM	17.2 nM
GUCGUGUCAGGAUAUACGUUUGUUUCUUUUUUUGUUGUUUAGUAGAAGGGACAUGAGGAUCACCCAUGUUUGUU	29.4 nM	47.4 nM	–	–
UUUACAUUACGAGGAUAUCAUUUAUUUCAUGUUUGAGAAGGCGUUUUUUUUAUUACCUUACAUGAGGAUCACCCAUGUUUCUUU	–	–	35.8 nM	21.8 nM
GGAUCGAGUGUGAGGAUAUGCUGGUCCUUGGAUCAGCAGAAGGCACAUGAGGAUCACCCAUGUGUUCCCGAUCC	43.6 nM	626 nM	–	–
CUUCGUAUAGAGGAUAUAGGAUACUUCGGUGUCCUAGAAGGCUGUACAUGAGGAUCACCCAUGUACUUCAGAUC	12.1 nM	14.3 nM	–	–
UGUGCGUUGAUCUUCGAUCGGAGUACAUGAGGAUCACCCAUGUAGGAUAUUCAAAGACGCAGAUAGAAGAAGGACAUAGGUUUC	10.1 nM	11.1 nM	–	–
GGAGCAUAUCAAUACAUGAGGAUCACCCAUGUCGAAUGAUAUGAGGAUAUGCAUCGGAAAACGAUGUAGAAGGCAUAGUGCUCC	–	–	9.14 nM	5.58 nM
UUGGACGUCGUAGGAUAUGUAGGAUAUUCCUACAUGAGGAUCACCCAUGUGGACAUGGAAGAAGGACAGAAGGACGAUGUCCAU	–	–	63.7 nM	4.7 nM
AUUGUAGGAGGAUAUACAUGAGGAUCACCCAUGUCGUCCCAGGAGGACACCUUCCCAUGUAGAAGGCCUGGGAC	31.4 nM	19.3 nM	–	–
CGCUACUACCAGAAGGACAUGAGGAUCACCCAUGUAGGAUAUGGGUUACAAGUACCAGUGUAAAGAAACUACGCUACGUUUGCG	–	–	47.2 nM	7.79 nM
CUCGUGUCAGGAUAUCGAUGGCACCUCCGGGCGCCCGAACGCGAGAAGGGACAUGAGGAUCACCCAUGUAAAAC	66.8 nM	113 nM	–	–
AAUAAACUCACAGGAUAUAGCAUAGGCCGCGUGAACUUACAGGCGACUAUGCUAGAAGGGUGACCACAUGAGGAUCACCCAUGU	–	–	851 nM	141 nM
GGAAAGAUGUUAGGAUAUGGCUUCCCGGUGAAGCCAGAAGGAACAUGAGGAUCACCCAUGUAAAGCGAGUGGCUCUUCUCUGGA	18.6 nM	65.9 nM	–	–
GUGAAGGUAGGAUAUACGAUAAUAUAGGGUAGAUAUAUAACACAUGAGGAUCACCCAUGUAGAAGGACCAAUUG	34.2 nM	122 nM	–	–
CCGGGCUAGGAGAAGGGCUAGAGUGUGAUAUAUUUGCCCGCGAGCACAUGAGGAUCACCCAUGUAGCAGGAUAUCCAAGCCGAU	7.33 nM	18 nM	–	–
